Published values collected from several papers.
Compare with care: the assays were run in different laboratories.
Target: Dual specificity mitogen-activated protein kinase kinase 2 (MAP2K2, Homo sapiens, UniProt P36507)

CCN1CCC2(CC1)NC(=O)c1c(c3ccc(Cl)c(Cl)c3n1C)C2C#N (racemic) — ΔTm (thermal stability; DSF; 10 µM): -0.1 °C
O=C(Nc1cnn(-c2csc(C(=O)NC3COC3)c2)c1)Nc1ccccc1Cl — remaining activity (enzyme activity; inhibitor; 5 µM): 92.2%
Cc1ccc(NC(=O)c2ccc(CN3CCN(C)CC3)cc2)cc1Nc1nc(-c2cccnc2)cs1 — remaining signal (cell-free assay; 0.5 µM): 114%
CN(C(=O)c1ccccc1)c1cc(N(C)c2ccc3c(c2)CCc2ccc(C(=O)NCCN4CCOCC4)cc2C3=O)ccc1F — remaining binding (cell-free assay; competition with immobilised ligand; 1 µM): 100%
Cn1c2c(Cl)c(Cl)ccc2c2cc[nH]c(=O)c21 — ΔTm (thermal stability; DSF; 10 µM): -0.5 °C
O=C1Nc2ccc(Cl)cc2C1=Cc1cc(Cl)c(O)c(Cl)c1 — remaining signal (cell-free assay; 0.5 µM): 82%
COc1cc2ncnc(Nc3ccc(Oc4ccccc4)cc3C)c2cc1OC — inhibition (enzyme activity; inhibitor; 1 µM): 41%
Cc1ccc(C(=O)NCc2ccsc2)cc1C#Cc1cn(C(C)C)c2ncnc(N)c12 — activity vs control (enzyme activity; inhibitor; 1 µM): 81%
COc1cc(Nc2cnc(C#N)c(O[C@H](C)CN(C)C)n2)ncc1-c1cnn(C)c1 — remaining activity (enzyme activity; inhibitor; radiometric; 10 µM): 57%
CN(C)C(=O)Cn1cc(-c2nc([C@@](C)(c3ccc(-c4cnc(N)nc4)cc3)C3CC3)no2)cn1 — remaining binding (cell-free assay; competition with immobilised ligand; 1 µM): 86%
Cn1c2c(c3ccc(Cl)c(Cl)c31)C(C#N)C1(CCNCC1)NC2=O (racemic) — ΔTm (thermal stability; DSF; 10 µM): -0.4 °C
O=S(=O)(NC1CCC(c2cc(F)ccc2F)(S(=O)(=O)c2ccc(Cl)cc2)CC1)C(F)(F)F (stereo not shown) — remaining binding (cell-free assay; competition with immobilised ligand; 1 µM): 100%
O=C1NC(=O)c2cc(Nc3ccc(F)cc3)c(Nc3ccc(F)cc3)cc21 — remaining signal (cell-free assay; 0.5 µM): 89.5%
Cn1c2c(Cl)c(Cl)ccc2c2cc(N)[nH]c(=O)c21 — ΔTm (thermal stability; DSF; 10 µM): -0.1 °C
Cc1sc(C(=O)NC2COC2)cc1-n1cc(NC(=O)Nc2c(F)cccc2Cl)cn1 — remaining activity (enzyme activity; inhibitor; 10 µM): 99.5%
COc1cc(-c2cc(-c3ccc(N4CCNCC4)cc3)cnc2C)cc(OC)c1OC — inhibition (enzyme activity; inhibitor; 0.1 µM): 4%
CCCS(=O)(=O)Nc1ccc(F)c(C(=O)c2c[nH]c3ncc(-c4ccc(Cl)cc4)cc23)c1F — inhibition (enzyme activity; inhibitor; 1 µM): < 10%
N#CC1c2c([nH]c3c(Cl)c(Cl)ccc23)C(=O)NC12CCCCC2 (racemic) — ΔTm (thermal stability; DSF; 10 µM): -0.8 °C
O=C(NCc1ncc(C(F)(F)F)cc1Cl)c1ccc2c(c1)C1(CCS(=O)(=O)CC1)[C@@H](C1CC1)N2S(=O)(=O)c1ccc(F)cc1 — remaining binding (cell-free assay; competition with immobilised ligand; 1 µM): 78%
CS(=O)(=O)Nc1cccc(-c2csc(NC(=O)CSc3nc4nccnc4c(=O)n3CCc3ccccc3)n2)c1 — inhibition (enzyme activity; inhibitor; 10 µM): -1%
CCCOc1ccc([C@H]2[C@H](C(=O)O)[C@@H](c3ccc4c(c3)OCO4)CN2CC(=O)Nc2c(CC)cccc2CC)cc1 — remaining binding (cell-free assay; competition with immobilised ligand; 1 µM): 62%
C#Cc1cccc(Nc2ncnc3cc(OCCOC)c(OCCOC)cc23)c1 — remaining signal (cell-free assay; 0.5 µM): 105%
CS(=O)(=O)N1CCCC(NC(=O)[C@H](CCC2CCCCC2)NC(=O)c2ccc(CNC(=O)c3cnc4ccccn34)cc2)C1 (stereo partly shown) — remaining binding (cell-free assay; competition with immobilised ligand; 0.1 µM): 100%
CCOc1cc(-c2nncn2C)ccc1Nc1ncc2cc(C)nc(NCC(C)(C)C)c2n1 — inhibition (enzyme activity; inhibitor; FRET; 1 µM): 18%
FC(F)(F)Oc1cccc(-c2cnc3ccc(-c4ccncc4)nn23)c1 — activity vs control (enzyme activity; inhibitor; radiometric; 5 µM): 94%
CS(=O)(=O)N1CCCC(NC(=O)[C@H](CCC2CCCCC2)NC(=O)c2ccc(CNc3ncnc4c3nnn4-c3ccccc3)cc2)C1 (stereo partly shown) — remaining binding (cell-free assay; competition with immobilised ligand; 0.1 µM): 90%
FC(F)c1nc2ccccc2n1-c1nc(N2CCOCC2)nc(N2CCOCC2)n1 — remaining activity (enzyme activity; inhibitor; 10 µM): 95%
Cn1c2c(c3ccc(Cl)c(Cl)c31)C(C#N)C(C)(C)NC2=O (stereo not shown) — ΔTm (thermal stability; DSF; 10 µM): -0.5 °C
Cn1cc(Cl)c2c(Oc3c(F)cc(Nc4cc(Cl)nc(N)n4)cc3F)ccnc21 — remaining binding (cell-free assay; competition with immobilised ligand; 0.1 µM): 100%
Cn1c2c(c3ccccc31)C(C#N)C(C)(C)NC2=O (stereo not shown) — ΔTm (thermal stability; DSF; 10 µM): -0.1 °C
CC(C)(C)c1nc(-c2cccc(NS(=O)(=O)c3c(F)cccc3F)c2F)c(-c2ccnc(N)n2)s1 — remaining activity (enzyme activity; inhibitor; radiometric; 1 µM): 91%
